The values below come from article PMC7903221 (Bioorganic & medicinal chemistry, 2020).

Data set [1] deals with A549. Kind of data set: MTT assay, A549. Conditions: read-out: IC50 Value A549, 72 hours. The class given is cell-based, human. The procedure, abridged: (§1)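 Human NSCLC lines were kept in RPMI 1640 with 10% FBS at 37 °C, 5% CO2, passaged every 2–3 days. Cells were seeded at 5,000–7,000/well depending on line and left 24 h. Test compound in DMSO/water (1 mM stock) was added at final 1, 4, 16 and 32 μM in medium, 6 replicates, for 72 h. MTT was applied for 3–4 h, then medium was replaced by DMSO for 15 min and OD read at 540 nm. IC50 is growth inhibition of 50% versus untreated cells.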

In data set [2] the test system is HCC827. The data set is described as follows: MTT assay, HCC827. The class given is cell-based, human. As to conditions: read-out: IC50 Value HCC827, 72 hours. The procedure, abridged:
as §1

The subject of data set [3] is NCI-H1975. The data set is described as follows: MTT assay, NCI-H1975. The class given is cell-based, human. As to conditions: read-out: IC50 Value NCI-H1975, 72 hours. The procedure, abridged: as §1
Data set [4] deals with NCI-H460. The data set is described as follows: MTT assay, NCI-H460. Conditions: read-out: IC50 Value NCI-H460, 72 hours. The class given is cell-based, human. In outline: as §1
Data set [5] deals with NSCLC cell lines (NCI-H460, NCI-H1975, HCC827, and A549). Kind of data set: MTT assay, panel of four NSCLC cell lines. The class given is cell-based, human. The procedure, abridged: as §1
The test system of data set [6] is nine NSCLC cell lines. Kind of data set: NCI-60 one-dose assay, average over nine NSCLC cell lines. The class given is cell-based. As to conditions: Homo sapiens, 48 h, read-out: Growth % Average. In outline:
(§2)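 NCI DTP single-dose screen. Cells were seeded at a density tied to doubling rate and incubated 24 h, then exposed to test compound at 10 μM for 48 h. Growth percentage is relative to the starting cell population: positive means net growth, negative means cell loss. It is given per NSCLC line or as the mean across the nine NSCLC lines.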

Data set [7] concerns A549/ATCC. Kind of data set: NCI-60 five-dose assay, A549/ATCC. The class given is cell-based. As to conditions: 48 hours, total growth inhibition.
Data set [8] concerns C57BL/6 mice. The data set is described as follows: Preliminary in vivo toxicity study. Conditions: 20 mg/kg IP on days 0, 7, 14 and 29.
Data set [9] deals with EKVX. The data set is described as follows: NCI-60 five-dose assay, EKVX. The class given is cell-based, human. Conditions: 48 hours, total growth inhibition.
For data set [10], the system named is NCI-H522. Kind of data set: NCI-60 five-dose assay, NCI-H522. As to conditions: 48 hours, total growth inhibition. The class given is cell-based, human.
The subject of data set [11] is HOP-62. The data set is described as follows: NCI-60 five-dose assay, HOP-62. The class given is cell-based, human. Conditions: 48 hours, total growth inhibition.
For data set [12], the system named is NCI-H522. The data set is described as follows: NCI-60 one-dose assay, NCI-H522. The class given is cell-based. Conditions: Homo sapiens, NCI-H522, 48 h, read-out: Growth % NCI-H522. In outline:
as §2

Data set [13] has as its system HOP-92. Kind of data set: NCI-60 five-dose assay, HOP-92. The class given is cell-based, human. Conditions: 48 hours, total growth inhibition.
Data set [14] concerns NSCLC cell lines. Kind of data set: NCI-60 five-dose assay, ranges over NSCLC cell lines. The class given is cell-based. Conditions: Homo sapiens; for GI50: read-out: GI50 values, range over NSCLC cell lines; for CC50: read-out: LC50 values, range over NSCLC cell lines.
In data set [15] the test system is NCI-H23. The data set is described as follows: NCI-60 five-dose assay, NCI-H23. As to conditions: 48 hours, total growth inhibition. The class given is cell-based, human.
Data set [16] has as its system NCI-H226. Kind of data set: NCI-60 five-dose assay, NCI-H226. The class given is cell-based, human. As to conditions: 48 hours, total growth inhibition.
The subject of data set [17] is NCI-H322M. Kind of data set: NCI-60 five-dose assay, NCI-H322M. The class given is cell-based, human. As to conditions: 48 hours, total growth inhibition.
The test system of data set [18] is NCI-H460. The data set is described as follows: NCI-60 five-dose assay, NCI-H460. The class given is cell-based, human. Conditions: 48 hours, total growth inhibition.
Data set [19] concerns NCI-H460. The data set is described as follows: NCI-60 one-dose assay, NCI-H460. The class given is cell-based. As to conditions: Homo sapiens, NCI-H460, 48 h, read-out: Growth % NCI-H460. The procedure, abridged: as §2

Regarding `N.N.[Cl][Pt][Cl]` [Cisplatin, cisplatin], the IC50 was 5 µM in data set [1], 9 µM in data set [2], 3 µM in data set [3] and 6 µM in data set [4].

As to `[Br-].[Br-].c1ccc2cc(Cn3cc[n+](Cn4cc[n+](Cc5ccc6ccccc6c5)c4)c3)ccc2c1` [Compound 1, 1-(naphthalen-2-ylmethyl)-3-((3-(naphthalen-2-ylmethyl)-imidazolium-1-yl)methyl)-imidazolium bromide], in data set [5] (MTT, 72 hours, three of the four cell lines tested), the “IC50 values for three of the four cell lines” value was “above the testing concentration”. Besides, the activity at 10 µM in data set [6] is 79.5%.

Regarding `c1ccc2cc(Cn3cc[n+](CCn4cc[n+](Cc5ccc6ccccc6c5)c4)c3)ccc2c1` [Compound 2, 1-(naphthalen-2-ylmethyl)-3-(2-(3-(naphthalen-2-ylmethyl)-imidazolium-1-yl)ethyl)-imidazolium bromide], the activity at 10 µM in data set [6] is 80.9%.

With `c1ccc2cc(Cn3cc[n+](CCCn4cc[n+](Cc5ccc6ccccc6c5)c4)c3)ccc2c1` [Compound 3, 1-(naphthalen-2-ylmethyl)-3-(3-(3-(naphthalen-2-ylmethyl)-imidazolium-1-yl)propyl)-imidazolium bromide], the activity at 10 µM in data set [6] was 72.8%.

Turning to `c1ccc2cc(Cn3cc[n+](CCCCCn4cc[n+](Cc5ccc6ccccc6c5)c4)c3)ccc2c1` [Compound 5, 1-(naphthalen-2-ylmethyl)-3-(5-(3-(naphthalen-2-ylmethyl)-imidazolium-1-yl)pentyl)-imidazolium bromide], the activity at 10 µM in data set [6] amounted to 53.9%.

In the case of `c1ccc2cc(Cn3cc[n+](CCCCCCn4cc[n+](Cc5ccc6ccccc6c5)c4)c3)ccc2c1` [Compound 6, 1-(naphthalen-2-ylmethyl)-3-(6-(3-(naphthalen-2-ylmethyl)-imidazolium-1-yl)hexyl)-imidazolium bromide], in [6], the activity at 10 µM turned out to be 47.3%.

As for `c1ccc2cc(Cn3cc[n+](CCCCCCCn4cc[n+](Cc5ccc6ccccc6c5)c4)c3)ccc2c1` [Compound 7, 1-(naphthalen-2-ylmethyl)-3-(7-(3-(naphthalen-2-ylmethyl)-imidazolium-1-yl)heptyl)-imidazolium bromide], the activity at 10 µM in data set [6] came out at 30%.

For the compound `[Br-].[Br-].c1ccc2cc(Cn3cc[n+](CCCCCCCCCCn4cc[n+](Cc5ccc6ccccc6c5)c4)c3)ccc2c1` [Compound 10, 1-(naphthalen-2-ylmethyl)-3-(10-(3-(naphthalen-2-ylmethyl)-imidazolium-1-yl)decyl)-imidazolium bromide], the “TGI A549/ATCC” value in data set [7] amounted to 13.3 µM. The tolerability result in [8] is recorded as “well tolerated”. In addition, in [9], the “TGI EKVX” value was found to be 9.07 µM. For the same compound, the activity at 10 µM in data set [6] was found to be 2.47%. Also, in data set [10], the “TGI NCI-H522” value was determined as 1.94 µM. Besides, the “TGI HOP-62” value in data set [11] was found to be 7.24 µM. Also, in data set [12], the activity at 10 µM was -72.3%. Besides, the “TGI HOP-92” value in [13] stood at 2.96 µM. Further, in [14], the GI50 is 0.396 to 3.55 µM and the CC50 is 15.2 to 58.4 µM. The “TGI NCI-H23” value in data set [15] turned out to be 3.35 µM.

Regarding `[Br-].[Br-].c1ccc2cc(Cn3cc[n+](CCCCCCCCCCCCn4cc[n+](Cc5ccc6ccccc6c5)c4)c3)ccc2c1` [Compound 12, 1-(naphthalen-2-ylmethyl)-3-(12-(3-(naphthalen-2-ylmethyl)-imidazolium-1-yl)dodecyl)-imidazolium bromide], the concentration for half-maximal inhibition (IC50) in [5] (Homo sapiens, 72 h, read-out: IC50 values for three of the four cell lines) is less than 1 µM. Also, in data set [7], the “TGI A549/ATCC” value came to 3.57 µM. In addition, the “TGI EKVX” value in [9] is 4.20 µM. Moreover, the activity at 10 µM in data set [6] is -60.9%. In addition, the “TGI NCI-H226” value in data set [16] amounted to 5.52 µM. In data set [10], the “TGI NCI-H522” value came out at 1.25 µM. In addition, the “TGI NCI-H322M” value in data set [17] is 3.90 µM. Also, in [11], the “TGI HOP-62” value worked out at 2.65 µM. In data set [18], the “TGI NCI-H460” value worked out at 2.96 µM. Besides, the “TGI HOP-92” value in data set [13] was determined as 1.40 µM. Also, in data set [14], the GI50 lay within 0.47 to 0.984 µM and the CC50 was in the range of 7.29 to 14.6 µM. Further, in [19], the activity at 10 µM is -69.9%. Also, in data set [15], the “TGI NCI-H23” value turned out to be 2.40 µM.
